# Data taken from ChEMBL document CHEMBL5523690, “Synergistic effect of tryptamine-urea derivatives to overcome the chromosomally-mediated colistin resistance in Klebsiella pneumoniae” (Bioorg Med Chem, 2024).
# Experiments:
# [1] = tested on: Erythrocyte; assay: Hemolytic activity in sheep RBC assessed as RBC deformation at 25 uM measured after 1 hr in presence of colistin by fluorescence microscopic analysis; format: toxicity, cell-based, Ovis aries
# Procedure, shortened: (§1)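 PBS-washed sheep erythrocytes were exposed to compound in PBS at 25–800 µM, or 25 µM plus colistin 1 µg/mL. Each reaction held 5% (v/v) RBCs and 5% (v/v) DMSO, incubated 1 h at 37 °C with 100 rpm agitation, then centrifuged at 1000 g, 4 °C. Cell shape was examined by optical microscopy. Triplicates.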
# [2] = tested on: Pseudomonas aeruginosa; assay: Antibacterial activity against Pseudomonas aeruginosa ATCC27853 assessed as inhibition of visible bacterial growth measured after 20 hrs under aerobic condition by two fold serial dilution assay; format: functional
# Procedure, shortened: (§2)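 Broth microdilution following EUCAST. Compound was tested at final well concentrations of 0.25–128 µg/mL against 5.10^5 CFU/mL inoculum, incubated 20 h at 37 °C aerobically. MIC was taken as the lowest concentration with no visible growth. There were three independent experiments per strain.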
# [3] = tested on: Klebsiella pneumoniae; assay: Antibacterial activity against chromosomally-mediated resistant Klebsiella pneumoniae BA03057 assessed as inhibition of visible bacterial growth measured after 20 hrs under aerobic condition by two fold serial dilution assay; format: functional
# [4] = tested on: Pseudomonas aeruginosa; assay: Antibacterial activity against chromosomally-mediated colistin resistant Pseudomonas aeruginosa 1002 assessed as inhibition of visible bacterial growth measured after 20 hrs under aerobic condition by two fold serial dilution assay; format: functional
# [5] = tested on: Klebsiella pneumoniae; assay: Synergistic antibacterial activity against Klebsiella pneumoniae BA03057 assessed as fractional inhibitory concentration index incubated for 24 hrs under aerobic condition in presence of colistin by checkerboard assay; format: functional
# Procedure, shortened: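 Checkerboard against KP BA03057 at 5.10^5 CFU/mL. Colistin was two-fold diluted 0–64 µg/mL across compound two-fold diluted 0–100 µM. Plates were incubated 24 h at 37 °C aerobically and absorbance read at 600 nm. FICI = MIC(compound, combined)/MIC(compound alone) + MIC(colistin, combined)/MIC(colistin alone), with synergy at FICI < 0.5. Plates were run in duplicate.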
# [6] = tested on: Escherichia coli; assay: Antibacterial activity against Escherichia coli ATCC25922 assessed as inhibition of visible bacterial growth measured after 20 hrs under aerobic condition by two fold serial dilution assay; format: functional; procedure, shortened: as §2
# [7] = tested on: Erythrocyte; assay: Hemolytic activity in sheep RBC assessed as hemolysis at 1600 uM measured after 1 hr by fluorescence microscopic analysis; format: toxicity, cell-based, Ovis aries
# [8] = tested on: Erythrocyte; assay: Hemolytic activity in sheep RBC assessed as hemolysis at 25 uM measured after 1 hr by fluorescence microscopic analysis; format: toxicity, cell-based, Ovis aries
# Procedure, shortened: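 Sheep erythrocytes, PBS-washed, were treated at 5% (v/v) with compound (25–800 µM) in 5% (v/v) DMSO for 1 h at 37 °C, shaking at 100 rpm. Controls were 0.5% Triton X-100 (positive) and PBS (negative). After centrifugation at 1000 g, 4 °C, hemolysis was assessed visually and by absorbance (750–600 nm) as percent RBC survival. Triplicate.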
# [9] = Hemolytic activity in sheep RBC assessed as survival rate at 25 uM measured after 1 hr in presence of colistin by fluorescence microscopic analysis relative to control; format: toxicity, cell-based, Ovis aries, Erythrocyte; settings: sheep red blood cells (erythrocytes), read-out: Survival
# Procedure, shortened: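 Washed sheep erythrocytes in PBS, 5% (v/v) final with 5% (v/v) DMSO, given 25 µM agent plus colistin 1 µg/mL; 1 h at 37 °C, shaking 100 rpm; Triton X-100 0.5% positive and PBS negative controls; cells spun off at 1000 g, 4 °C; absorbance (750–600 nm) read as % RBC survival; triplicate; shape checked by optical microscopy.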
# [10] = tested on: Escherichia coli; assay: Antibacterial activity against colistin resistant Escherichia coli NTCC 13846 harboring mcr-1 gene assessed as inhibition of visible bacterial growth measured after 20 hrs under aerobic condition by two fold serial dilution assay; format: functional
# [11] = tested on: Pseudomonas aeruginosa; assay: Antibacterial activity against chromosomally-mediated colistin resistant Pseudomonas aeruginosa 10039 assessed as inhibition of visible bacterial growth measured after 20 hrs under aerobic condition by two fold serial dilution assay; format: functional
# [12] = tested on: Erythrocyte; assay: Hemolytic activity in sheep RBC assessed as RBC deformation at 800 uM measured after 1 hr by fluorescence microscopic analysis; format: toxicity, cell-based, Ovis aries; procedure, shortened: as §1
# [13] = tested on: Klebsiella pneumoniae; assay: Colistin adjuvant activity against colistin-resistant Klebsiella pneumoniae BA03057 assessed as antibacterial effect by measuring colistin MIC incubated for 24 hrs under aerobic condition by two fold serial dilution method; format: functional
# [14] = tested on: Escherichia coli; assay: Colistin adjuvant activity against colistin-resistant Escherichia coli A50 assessed as antibacterial effect by measuring colistin MIC incubated for 24 hrs under aerobic condition by two fold serial dilution method; format: functional
# [15] = tested on: Pseudomonas aeruginosa; assay: Antibacterial activity against chromosomally-mediated colistin resistant Pseudomonas aeruginosa 15080 assessed as inhibition of visible bacterial growth measured after 20 hrs under aerobic condition by two fold serial dilution assay; format: functional
# [16] = tested on: Escherichia coli; assay: Colistin adjuvant activity against colistin-resistant Escherichia coli A50 assessed as colistin MIC by measuring potentiation fold incubated for 24 hrs under aerobic condition by two fold serial dilution method relative to colistin alone; format: functional
# [17] = tested on: Escherichia coli; assay: Antibacterial activity against colistin resistant Escherichia coli A50 harboring mcr-1 gene assessed as inhibition of visible bacterial growth measured after 20 hrs under aerobic condition by two fold serial dilution assay; format: functional
# [18] = tested on: Klebsiella pneumoniae; assay: Antibacterial activity against Klebsiella pneumoniae ATCC700603 assessed as inhibition of visible bacterial growth measured after 20 hrs under aerobic condition by two fold serial dilution assay; format: functional; procedure, shortened: as §2
smiles,measurement,setting,value
O=C(NCCc1c[nH]c2ccccc12)Nc1cccc(F)c1,Activity,[1],Non-Toxic
same,MIC,[2],> 128 µg/mL
same,MIC,[3],> 128 µg/mL
same,MIC,[4],> 128 µg/mL
same,fractional inhibitory concentration index (FICI),[5],0.073
same,MIC,[6],> 128 µg/mL
same,Activity,[7],Non-Toxic
same,Activity,[8],Non-Toxic
same,"viability at 1 h, 25 µM",[9],96%
same,MIC,[10],> 128 µg/mL
same,MIC,[11],> 128 µg/mL
same,Activity,[12],Non-Toxic
same,MIC,[13],1 µg/mL
same,MIC,[14],4 µg/mL
same,MIC,[15],> 128 µg/mL
same,fold change (FC),[16],0.5
same,MIC,[17],> 128 µg/mL
same,MIC,[18],> 128 µg/mL
